Results from ChEMBL document CHEMBL4251706, “Elimination of HIV-1 Latently Infected Cells by Gnidimacrin and a Selective HDAC Inhibitor” (ACS Med Chem Lett, 2018).
pEC50: −log10 of the molar value. Active and inactive are the calls of the source. The calls are words filed in the database; no cut-off is given here.

Experiments:
[1] = Cytotoxicity against human U937 cells assessed as reduction in cell viability after 48 hrs by CellTiter-Glo luminescent cell viability assay; format: cell-based, U-937
Outline: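 U937 cells (HIV-1-negative parental line of U1) at 2x10^5 cells/ml exposed to a range of concentrations for 48 h at 37 °C. Viability read by CellTiter-Glo luminescence. CC50 ± SD derived from 3 independent experiments.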

[2] = Selectivity index, ratio of CC50 for human U937 cells to EC50 for reactivation of latent HIV1 infected in human U1 cells
[3] = target: Histone deacetylase 3/Nuclear receptor corepressor 2 (HDAC3/NCoR2) (Homo sapiens) (UniProt O15379+Q9Y618); assay: Inhibition of full length human C-terminal His-tagged HDAC3/N-terminal GST-tagged NCOR2 (395 to 489 residues) expressed in baculovirus infected Sf9 insect cells using substrate measured after 60 mins by colorimetric method
[4] = test system: Human immunodeficiency virus 1; assay: Reactivation of latent HIV1 infected in human U1 cells assessed as increase in p24 production after 48 hrs by ELISA; format: functional, organism-based; details: Human immunodeficiency virus 1, U1, 48 h; read-out: EC50
[5] = test system: Human immunodeficiency virus 1; assay: Reactivation of latent HIV1 infected in human U1 cells assessed as increase in p24 production after 48 hrs by ELISA relative to vorinostat; format: functional
Outline: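 U1 cells at 2x10^5 cells/ml incubated with a range of concentrations at 37 °C for 48 h. Supernatant p24 measured by HIV p24 ELISA. EC50 ± SD derived from 3 independent experiments.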

[6] = test system: Human immunodeficiency virus 1; assay: Reactivation of latent HIV1 infected in human J-Lat A2 cells assessed as increase in GFP positive cells at 1 uM after 72 hrs by flow cytometric analysis; format: functional, organism-based
Outline: (§1)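 J-Lat (A2) cells, 1x10^6 cells/well, incubated with the test agent at 37 °C for 72 h. GFP-expressing cells and percent viable cells measured by flow cytometry. Two independent experiments.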

[7] = Cytotoxicity against human Jurkat cells assessed as reduction in cell viability after 72 hrs by CellTiter-Glo luminescent cell viability assay; format: cell-based
[8] = Cytotoxicity against human J-Lat (A2) cells assessed as effect on cell viability at 1 uM after 72 hrs by flow cytometric analysis; format: cell-based; outline: as §1
[9] = test system: Human immunodeficiency virus 1; assay: Reactivation of latent HIV1 infected in human U1 cells/uninfected U937 cell mixture assessed as reduction in proviral DNA level at 0.57 uM supplemented with fresh medium containing compound every 3 days for 18 days measured post last dose by PCR analysis; format: functional, organism-based
Outline: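 U1/U937 (1:4) cultures treated for 18 days with T20 present and refed with compound every 3 days. HIV-1 pol DNA (200 bp) amplified by PCR for 30 cycles, with B2M (779 bp, 25 cycles) as internal control. Products run on 2% agarose gels and densitometry expressed as the treated/DMSO ratio.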

[10] = test system: Human immunodeficiency virus 1; assay: Reactivation of latent HIV1 infected in human U1 cells/uninfected U937 cell mixture assessed as increase in p24 production at 0.57 uM supplemented with fresh medium containing compound every 3 days for 18 days and subsequent dosing at day 18 post dose measured on day 21 by ELISA
[11] = Cytotoxicity against human J-Lat (A2) cells assessed as effect on cell viability at 0.5 nM after 72 hrs by flow cytometric analysis; format: cell-based; details: 0.0005 µM
Outline: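 J-Lat (A2) cells, 1x10^6 cells/well, exposed to LRA(s) at 37 °C for 72 h; percent viable cells read by flow cytometry, two independent experiments.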

[12] = test system: Human immunodeficiency virus 1; assay: Reactivation of latent HIV1 infected in human J-Lat A2 cells assessed as increase in GFP positive cells at 0.5 nM after 72 hrs by flow cytometric analysis; format: functional, organism-based
Outline: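 J-Lat (A2) cells express GFP on latent HIV-1 activation; 1x10^6 cells/well incubated with LRA(s), alone or in pairs (HDAC inhibitor TPB 0.3 µM or TPyB 1.0 µM), at 37 °C for 72 h; GFP+ cell frequency by flow cytometry; two independent experiments, one-tailed t-test.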

[13] = U937 cells (CC50) and latent HIV-1 infected U1 cells (EC50)

Row | Compound | CC50 at 48 h [1] [nM] | selectivity ratio [2, 13] | selectivity ratio [2] | inhibition [3] | pEC50 [4] | fold change (FC) [5] | Activity [6] | CC50 at 72 h [7] [µM] | Activity [8] | Activity [9] | Activity [10] | Activity [11] | Activity [12]
1 | O=C(CCCCCCC(=O)Nc1ccccc1)NO [VORINOSTAT] | 780 | – | – | – | – | – | – | – | – | – | – | – | –
2 | C/C=C1\NC(=O)[C@H]2CSSCC/C=C/[C@H](CC(=O)N[C@H](C(C)C)C(=O)N2)OC(=O)[C@H](C(C)C)NC1=O [ROMIDEPSIN] | 0.73 | 0.66 | – | – | – | – | – | – | – | – | – | – | –
3 | Nc1ccccc1NC(=O)c1ccc(-c2cn(CCc3ccsc3)nn2)cc1 | 830 | – | 1.4 | Active | 6.22 | 0.12 | – | – | – | – | – | – | –
4 | CC(=O)Nc1ccc(C(=O)Nc2nc(-c3cccs3)ccc2N)cc1 | 47300 | 8.2 | – | – | 5.24 | 1.3 | Active | 44.3 | Non-Toxic | Active | Active | – | –
5 | C/C=C(/C)C(=O)O[C@H]1C(C)=C[C@]23C(=O)[C@@H](C=C(CO)[C@@H](O)[C@]12O)[C@H]1[C@@H](C[C@H]3C)C1(C)C [INGENOL MEBUTATE] | > 200 | > 42 | – | – | 8.32 | 9.7 | – | – | – | – | – | Non-Toxic | Active
